This is a sample that favours compounds with a hit; in the whole collection about 3.6% have one here.
ZTA counter = ZTA (EBV) inhibition in EBNA-1 counter-screen. hit rate 0.15% among 320,000. inhibition, % at 11 µM. P03206. ZTA-DNA binding, fluorescence polarization; in the data active = inhibition above about 33%
Target sequence (P03206 whole entry, looked up): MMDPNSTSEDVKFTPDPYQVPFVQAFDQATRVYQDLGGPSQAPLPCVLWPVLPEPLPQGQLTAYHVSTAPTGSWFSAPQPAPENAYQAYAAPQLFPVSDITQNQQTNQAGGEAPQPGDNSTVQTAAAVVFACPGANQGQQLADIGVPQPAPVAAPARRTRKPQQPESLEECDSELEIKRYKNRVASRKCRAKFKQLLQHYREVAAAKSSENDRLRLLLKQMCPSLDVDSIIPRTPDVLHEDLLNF
FID counter = fluorescent intercalator displacement, NS3 helicase counter-screen. DNA fluorescent intercalator displacement, fluorescence. inhibition, % at 7.9 µM. hit rate 0.17% among 290,000; in the data active = inhibition above about 37%;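 also: higher means more ethidium bromide displaced from hairpin DNA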
GRIN3A LBD mod = modulators (binders) of human NR3A ligand-binding domain. NR3A LBD differential scanning fluorimetry, Tm shift; 0% = protein alone, 100% = glycine-bound protein. Tm shift relative to glycine control, % at 25 µM. hit rate 2.5% among 340,000;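 active = melting temperature shift of at least 10% of the positive control shift, at one fixed dose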
EBNA-1 inh = blocks EBNA-1 binding to DNA; EBNA-1 DNA binding, fluorescence polarization; inhibition, % at 14.8 µM; hit rate 0.34% among 300,000; AID 1950; in the data active = inhibition above about 28%
FGF22 binding = binders of recombinant human FGF22 by thermal shift | Q9HCT0 | SYPRO orange fluorescence; percent of sucrose octasulfate shift, DMSO zero | activity (Tm shift, normalised), % at 9.99 µM | hit rate 1.5% among 340,000 | AID 651658;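 active = mean Tm shift, scaled 0 neutral to 100 positive control, at about 1.3% or above, every replicate too, limit read from the data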
Target sequence (Q9HCT0 whole entry, looked up): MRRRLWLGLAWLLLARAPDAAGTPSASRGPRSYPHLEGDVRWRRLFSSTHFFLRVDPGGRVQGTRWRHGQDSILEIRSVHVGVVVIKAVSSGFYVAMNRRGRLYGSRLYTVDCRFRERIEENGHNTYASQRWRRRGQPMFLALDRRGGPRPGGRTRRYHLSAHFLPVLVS
HCV NS3 hel inh = inhibitors of Hepatitis C virus NS3 helicase. inhibition, % at 10.9 µM. NS3 helicase DNA unwinding, Cy5 molecular beacon fluorescence. AID 1800. hit rate 0.56% among 290,000;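 active = inhibition above the mean of all tested compounds plus 3 SD, set per campaign, cut at about 35% in these data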
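System: NS3 helicase fragment of HCV / Schedule: 1 h at 25 °C / Control set: DMSO alone as 0% and 110 µM thioflavine S as 100% / Reagent: Cy5/quencher beacon DNA duplex and ATP to start / Technique: Cy5 fluorescence / Replication: singlicate / Evaluation: % inhibition of end-to-start signal ratio versus controls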
Numbers stand for hits; i = inactive; nt = no result shown; ! = repeats disagree.

SMILES	ZTA counter	FID counter	GRIN3A LBD mod	EBNA-1 inh	FGF22 binding	HCV NS3 hel inh
CCCCNC(=O)COC(=O)c1ccc(C)c(NC(=O)c2ccco2)c1	i	i	i	i	i	i
CC(=O)Nc1ccc(S(=O)(=O)Nc2nc3ccccc3s2)cc1	i	i	i	i	nt	i
CNC[C@H]1Oc2c(NS(C)(=O)=O)cccc2C(=O)N([C@@H](C)CO)C[C@@H]1C	nt	nt	nt	nt	i	nt
CCOc1cccc(C(=O)NC(=S)Nc2cccc(NC(=O)c3ccccc3Cl)c2)c1	i	i	16	i	i	i
O=C(Nc1ccc(C2=NCCN2)cc1)c1ccc(C(=O)Nc2ccc(C3=NCCN3)cc2)c([N+](=O)[O-])c1	i	70	i	i	i	i
O=C(NC(=S)Nc1nc(-c2ccc(Br)cc2)cs1)c1ccco1	i	i	30	i	i	i
Cc1ccc(Nc2nc(-c3sc(C)nc3C)cs2)cc1	i	i	i	i	i	i
Cc1ccc(C(=O)O/N=C(\N)c2cccc([N+](=O)[O-])c2)cc1	i	i	13	i	i	i
CCCNC(=O)N(C)C[C@H]1Oc2cc(C3=CCCCC3)ccc2S(=O)(=O)N([C@H](C)CO)C[C@@H]1C	nt	nt	nt	nt	i	nt
CN1C(=O)c2cc(NC(=O)C3CCOCC3)ccc2OC[C@@H]2O[C@@H](CC(=O)O)CC[C@H]21	nt	nt	nt	nt	i	nt
COn1c(-c2ccccc2)nc2c1CCc1c-2no[n+]1[O-]	i	i	13	i	nt	i
COc1cc([N+](=O)[O-])cc(/C=C2/SC(=S)N(Cc3ccccc3)C2=O)c1O	i	41	i	i	i	i
CCOc1ccc(CCN2C(=S)N([C@@H](CC(C)C)CN3CCCC3CN3C(=S)NC[C@@H]3Cc3ccc(O)cc3)C[C@@H]2Cc2ccccc2)cc1 (stereo not given in full)	nt	nt	31	nt	i	nt
COc1cccc(NC(=O)c2cccc(NC(=O)c3ccco3)c2)c1	nt	nt	nt	nt	43	nt
COc1ccc(C(=O)c2c(C)c3ccccc3n2CC(O)CNC(C)C)cc1 (stereo not given)	i	37	i	i	i	i
COc1cc(CN(C2CC2)S(=O)(=O)c2ccccc2Br)cc(OC)c1	nt	nt	14.0	nt	i	nt
Cc1ccccc1NC(=O)CSc1nnc(CNC(=O)c2ccc3c(c2)OCO3)n1C	i	i	i	i	i	i
CS(=O)(=O)Nc1ccc2c(c1)[C@@H]1C[C@H](CC(=O)NCc3ccc(Oc4ccccc4)cc3)O[C@@H](CO)[C@@H]1O2	nt	nt	nt	nt	i	nt
CCC(=O)N[C@H]1CC[C@@H](CC(=O)NCC2CCCCC2)O[C@@H]1CO	nt	nt	nt	nt	i	nt
COc1ccccc1N1CCN(C(=O)c2ccc(CSc3ccccc3)cc2)CC1	i	i	i	i	nt	i
COc1cc(/C=C/C(=O)OCC(=O)Nc2cc(S(=O)(=O)N3CCOCC3)ccc2Cl)cc(OC)c1OC	nt	nt	i	nt	i	nt
CCCNC(=O)N(C)C[C@@H]1Oc2ncc(C3=CCCCC3)cc2C(=O)N([C@@H](C)CO)C[C@@H]1C	nt	nt	nt	nt	i	nt
COc1cccc(C(=O)NCC2(c3ccccc3)CCCC2)c1	i	i	i	i	43	i
Cc1nc(C)c(-c2csc(Nc3ccc(S(N)(=O)=O)cc3)n2)s1	nt	i	32	nt	i	i
C[C@H]1CN([C@@H](C)CO)C(=O)c2cc(NC(=O)Nc3ccccc3)ccc2O[C@H]1CN(C)C(=O)Nc1ccc(C(F)(F)F)cc1	nt	nt	nt	nt	i	nt
SMILES	ZTA counter	FID counter	GRIN3A LBD mod	EBNA-1 inh	FGF22 binding	HCV NS3 hel inh
CCCCCCOC(=O)Nc1ccc(S(=O)(=O)Nc2cccc([N+](=O)[O-])c2)cc1	i	i	30	i	i	i
O=C1CCC(C(=O)Nc2cccc(S(=O)(=O)Nc3ccccc3F)c2)=NN1	nt	nt	13	nt	i	nt
CCC(=O)N(C)C[C@@H]1Oc2cc(/C=C/c3ccccc3)ccc2S(=O)(=O)N([C@H](C)CO)C[C@@H]1C	nt	nt	nt	nt	i	nt
CCc1ccc(N=C2NC(=O)/C(=C/c3cc(OC)c(OC)c(OC)c3)S2)cc1	i	i	i	i	i	i
CN(C)c1ccc(NC(=O)c2cn(-c3ccccc3)nc2-c2cccs2)cc1	i	i	i	i	nt	i
C/C=C/c1ccc2c(c1)O[C@H](CN(C)C(=O)C1CCOCC1)[C@H](C)CN([C@H](C)CO)S2(=O)=O	nt	nt	nt	nt	i	nt
O=C(Nc1ccccc1N1CCOCC1)c1ccc([N+](=O)[O-])o1	i	i	19	i	i	i
NS(=O)(=O)c1ccc(NC(=O)Nc2ccc(C(F)(F)F)cc2)cc1	i	i	19.6	i	i	i
CC(C)Cn1c(SCC(=O)N2CCc3ccccc3C2)nc2cc(Cl)ccc2c1=O	i	i	14	i	i	i
O=C(Nc1cccc([N+](=O)[O-])c1)Nc1ccc2c(c1)OCCO2	i	i	29	i	i	i
C[C@@H]1CCCCO[C@H](CN(C)S(=O)(=O)c2ccccc2)[C@@H](C)CN([C@H](C)CO)C(=O)c2cc(NC(=O)CCC(F)(F)F)ccc2O1	nt	nt	nt	nt	3.9	nt
COc1cccc(CNC(=O)C[C@@H]2CC[C@H]3[C@H](COc4ccc(NC(C)=O)cc4C(=O)N3C)O2)c1	nt	nt	nt	nt	i	nt
CCC(=O)N1CCC2(CC1)CN(C(=O)Nc1ccccc1F)[C@H](CO)c1c2c2ccc(OC)cc2n1C	nt	nt	nt	nt	i	nt
C[C@@H]1CN([C@@H](C)CO)C(=O)Cc2cc(NC(=O)Cn3cnnn3)ccc2O[C@H]1CN(C)CC1CCCCC1	nt	nt	nt	nt	i	nt
COCCNC(=O)C[C@H]1C[C@H]2c3cc(NC(=O)NC4CCCCC4)ccc3O[C@H]2[C@@H](CO)O1	nt	nt	nt	nt	i	nt
COc1ccc(/C=C2/SC(=S)N(CCCC(=O)Nc3cccc(O)c3)C2=O)cc1	i	i	12	i	i	i
Clc1ccc(SCNc2ccccc2Cl)cc1	i	i	10	i	i	i
O=C(NC1CC1)c1ccc(NS(=O)(=O)c2ccccc2)cc1	i	i	i	i	i	i
CCn1c(CNC(=O)c2ccc3c(c2)OCO3)nnc1SCC(=O)Nc1cc(C)ccc1OC	i	i	10	i	nt	i
O=c1cc(CO)oc(CN2CCCC2)c1O	i	i	i	i	nt	i
COc1ccc(CC(=O)Nc2cc(S(=O)(=O)N3CCOCC3)ccc2N2CCOCC2)cc1	i	i	i	i	43	i
O=C(Oc1ccccc1)c1ccc(NC(=O)c2ccco2)cc1	i	i	i	i	i	i
Cc1ccc(O)c(NC(=O)c2cc(-c3ccc(F)cc3)on2)c1	i	i	217.2	i	i	i
O=C(Nc1ccc2c(c1)[C@@H]1C[C@@H](CC(=O)N3CCOCC3)O[C@H](CO)[C@@H]1O2)NC1CCCC1	nt	nt	nt	nt	i	nt
COc1ccc2nc(SCC(=O)Nc3ccccc3)[nH]c2c1	i	i	17	i	i	i
Cc1ccc(C)c(-n2cc(CNCCc3cnccn3)c(-c3ccccc3)n2)c1	i	i	i	i	i	i
Cc1cccc(N2CCN(C(=S)Nc3ccc4nc(N5CCN(C)CC5)cc(C)c4c3)CC2C)c1 (stereo not given)	i	47.2	i	i	i	i
CN(C)S(=O)(=O)c1cccc(-c2nn(-c3ccccc3)cc2/C=C(/C#N)C(=O)NCc2ccco2)c1	i	i	15.5	i	nt	i
C[C@H](CO)N1C[C@H](C)[C@H](CN(C)C(=O)c2ccccc2)OCCCC[C@H](C)Oc2ccc(NS(=O)(=O)c3cccs3)cc2C1=O	nt	nt	nt	nt	i	nt

High-throughput results as filed in PubChem.
